Laboratory results taken from ChEMBL document CHEMBL1126811, “Fluorinated and iodinated dopamine agents: D2 imaging agents for PET and SPECT” (J Med Chem, 1993).
Blank lines part the entries; values can stand above or below the molecule they belong to.

Legend:
Rattus norvegicus [1] = experiment: Biodistribution of radioligand [125I]FIDA1 in spleen of rat after 30 minutes after an intravenous injection is given (average of 2 rats); type: ADME, organism-based; conditions: in vivo, 0.5 h
Rattus norvegicus [2] = experiment: Biodistribution of radioligand [125I]FIDA1 in muscle of rat after 30 minutes after an intravenous injection is given (average of 2 rats); type: ADME, organism-based, Muscle tissue; conditions: in vivo, 0.5 h
Rattus norvegicus [3] = experiment: Biodistribution of radioligand [125I]FIDA1 in thyroid of rat after 30 minutes after an intravenous injection is given (average of 2 rats); type: ADME, organism-based, Thyroid gland; conditions: in vivo, 0.5 h
Rattus norvegicus [4] = experiment: Biodistribution of radioligand [125I]FIDA1 in brain of rat after 30 minutes after an intravenous injection is given (average of 2 rats); type: ADME, organism-based; conditions: in vivo, 0.5 h
Rattus norvegicus [5] = experiment: Biodistribution of radioligand [125I]FIDA1 in muscle of rat after 120 minutes after an intravenous injection is given (average of 2 rats); type: ADME, organism-based, Muscle tissue; conditions: in vivo, 2 h
Rattus norvegicus [6] = experiment: Uptake of radioligand [125I]-FIDA1 by hippo-campus in rat after 60 minutes after an intravenous injection is given (average of 3 rats); type: ADME, organism-based; conditions: in vivo, 1 h
Summary of the method: (§1)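 Male Sprague–Dawley rats (225–300 g) under ether anesthesia received radioiodinated tracer (8–10 μCi in 0.2 mL saline) into the femoral vein. They were killed by cardiac excision at set times. Cortex, striatum, hippocampus and cerebellum were dissected, weighed and gamma-counted. Results are % dose/gram against diluted injected dose.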

Rattus norvegicus [7] = experiment: Biodistribution of radioligand [125I]FIDA1 in skin of rat after 30 minutes after an intravenous injection is given (average of 2 rats); type: ADME, organism-based, Zone of skin; conditions: in vivo, 0.5 h
Rattus norvegicus [8] = experiment: Uptake of radioligand [125I]FIDA1 by cortex in rat after 30 minutes after an intravenous injection is given (average of 2 rats); type: ADME, organism-based; conditions: in vivo, 0.5 h; summary of the method: as §1
Rattus norvegicus [9] = experiment: Uptake of radioligand [125I]FIDA1 by hippo-campus in rat after 2 minutes after an intravenous injection is given (average of 3 rats); type: ADME, organism-based; conditions: in vivo; summary of the method: as §1
Rattus norvegicus [10] = experiment: Biodistribution of radioligand [125I]FIDA1 in lung of rat after 30 minutes after an intravenous injection is given (average of 2 rats); type: ADME, organism-based; conditions: in vivo, 0.5 h
Rattus norvegicus [11] = experiment: Biodistribution of radioligand [125I]FIDA1 in heart of rat after 30 minutes after an intravenous injection is given (average of 2 rats); type: ADME, organism-based; conditions: in vivo, 0.5 h
Rattus norvegicus [12] = experiment: Uptake of radioligand [125I]FIDA1 by striatum in rat after 30 minutes after an intravenous injection is given (average of 2 rats); type: ADME, organism-based; conditions: in vivo, 0.5 h; summary of the method: as §1
Rattus norvegicus [13] = experiment: Biodistribution of radioligand [125I]FIDA1 in blood of rat after 60 minutes after an intravenous injection is given (average of 3 rats); type: ADME, organism-based; conditions: in vivo, 1 h
Summary of the method: (§2)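 Male Sprague–Dawley rats (225–300 g) were given 0.2 mL saline containing the radioiodinated ligand (8–10 μCi) into the femoral vein under ether anesthesia. They were killed at set times by cardiac excision. Organs were weighed and γ-counted against diluted aliquots of the injected dose and expressed as % dose/organ. Blood and muscle were taken as 7% and 40% of body weight. Three rats were used per point.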

Rattus norvegicus [14] = experiment: Uptake of radioligand [125I]FIDA1 by hippo-campus in rat after 30 minutes after an intravenous injection is given (average of 2 rats); type: ADME, organism-based; conditions: in vivo, 0.5 h; summary of the method: as §1
Rattus norvegicus [15] = experiment: Biodistribution of radioligand [125I]FIDA1 in liver of rat after 30 minutes after an intravenous injection is given (average of 2 rats); type: ADME, organism-based; conditions: in vivo, 0.5 h
Rattus norvegicus [16] = experiment: Uptake of radioligand [125I]FIDA1 by cerebellum in rat after 2 minutes after an intravenous injection is given (average of 3 rats); type: ADME, organism-based; conditions: in vivo; summary of the method: as §1
Rattus norvegicus [17] = experiment: Uptake of radioligand [125I]FIDA1 by hippo-campus in rat after 120 minutes after an intravenous injection is given (average of 3 rats); type: ADME, organism-based; conditions: in vivo, 2 h; summary of the method: as §1
Rattus norvegicus [18] = experiment: Biodistribution of radioligand [125I]FIDA1 in blood of rat after 2 minutes after an intravenous injection is given (average of 3 rats); type: ADME, organism-based; conditions: in vivo; summary of the method: as §2
Rattus norvegicus [19] = experiment: Uptake of radioligand [125I]-FIDA1 by cerebellum in rat after 30 minutes after an intravenous injection is given (average of 2 rats); type: ADME, organism-based; conditions: in vivo, 0.5 h; summary of the method: as §1
Rattus norvegicus [20] = experiment: Uptake of radioligand [125I]-FIDA1 by cortex in rat after 30 minutes after an intravenous injection is given (average of 3 rats); type: ADME, organism-based; conditions: in vivo, 0.5 h; summary of the method: as §1
Rattus norvegicus [21] = experiment: Uptake of radioligand [125I]FIDA1 by hippocampus in rat after 60 minutes after an intravenous injection is given (average of 3 rats); type: ADME, organism-based; conditions: in vivo, 1 h; summary of the method: as §1
Rattus norvegicus [22] = experiment: Biodistribution of radioligand [125I]FIDA1 in blood of rat after 120 minutes after an intravenous injection is given (average of 3 rats); type: ADME, organism-based; conditions: in vivo, 2 h; summary of the method: as §2
Rattus norvegicus [23] = experiment: Biodistribution of radioligand [125I]FIDA1 in liver of rat after 30 minutes after an intravenous injection is given (average of 3 rats); type: ADME, organism-based; conditions: in vivo, 0.5 h; summary of the method: as §2
Rattus norvegicus [24] = experiment: Biodistribution of radioligand [125I]FIDA1 in muscle of rat after 30 minutes after an intravenous injection is given (average of 3 rats); type: ADME, organism-based, Muscle tissue; conditions: in vivo, 0.5 h; summary of the method: as §2
Rattus norvegicus [25] = experiment: Biodistribution of radioligand [125I]FIDA1 in heart of rat after 30 minutes after an intravenous injection is given (average of 3 rats); type: ADME, organism-based; conditions: in vivo, 0.5 h; summary of the method: as §2
Rattus norvegicus [26] = experiment: Uptake of radioligand [125I]FIDA1 by hippocampus in rat after 2 minutes after an intravenous injection is given (average of 3 rats); type: ADME, organism-based; conditions: in vivo; summary of the method: as §1
Rattus norvegicus [27] = experiment: Biodistribution of radioligand [125I]FIDA1 in spleen of rat after 30 minutes after an intravenous injection is given (average of 3 rats); type: ADME, organism-based; conditions: in vivo, 0.5 h; summary of the method: as §2
Rattus norvegicus [28] = experiment: Uptake of radioligand [125I]FIDA1 by striatum in rat after 30 minutes after an intravenous injection is given (average of 3 rats); type: ADME, organism-based; conditions: in vivo, 0.5 h; summary of the method: as §1
Rattus norvegicus [29] = experiment: Biodistribution of radioligand [125I]FIDA1 in lung of rat after 30 minutes after an intravenous injection is given (average of 3 rats); type: ADME, organism-based; conditions: in vivo, 0.5 h; summary of the method: as §2
Rattus norvegicus [30] = experiment: Biodistribution of radioligand [125I]FIDA1 in muscle of rat after 120 minutes after an intravenous injection is given (average of 3 rats); type: ADME, organism-based, Muscle tissue; conditions: in vivo, 2 h; summary of the method: as §2
Rattus norvegicus [31] = experiment: Biodistribution of radioligand [125I]FIDA1 in brain of rat after 30 minutes after an intravenous injection is given (average of 3 rats); type: ADME, organism-based; conditions: in vivo, 0.5 h; summary of the method: as §2
Rattus norvegicus [32] = experiment: Uptake of radioligand [125I]-FIDA1 by hippocampus in rat after 30 minutes after an intravenous injection is given (average of 3 rats); type: ADME, organism-based; conditions: in vivo, 0.5 h; summary of the method: as §1
Rattus norvegicus [33] = experiment: Biodistribution of radioligand [125I]FIDA1 in thyroid of rat after 30 minutes after an intravenous injection is given (average of 3 rats); type: ADME, organism-based, Thyroid gland; conditions: in vivo, 0.5 h; summary of the method: as §2
Rattus norvegicus [34] = experiment: Uptake of radioligand [125I]FIDA1 by hippocampus in rat after 120 minutes after an intravenous injection is given (average of 3 rats); type: ADME, organism-based; conditions: in vivo, 2 h; summary of the method: as §1
Rattus norvegicus [35] = experiment: Uptake of radioligand [125I]FIDA1 by cerebellum in rat after 30 minutes after an intravenous injection is given (average of 3 rats); type: ADME, organism-based; conditions: in vivo, 0.5 h; summary of the method: as §1
Rattus norvegicus [36] = experiment: Biodistribution of radioligand [125I]FIDA1 in skin of rat after 30 minutes after an intravenous injection is given (average of 3 rats); type: ADME, organism-based, Zone of skin; conditions: in vivo, 0.5 h; summary of the method: as §2

- Dose/organ (Rattus norvegicus [1]): 0.43%
- Dose/organ (Rattus norvegicus [2]): 10.87%
- Dose/organ (Rattus norvegicus [3]): 0.04%
- Dose/organ (Rattus norvegicus [4]): 0.21%
- Dose/organ (Rattus norvegicus [5]): 2.04%
- Dose/g (Rattus norvegicus [6]): 0.05%
- Dose/organ (Rattus norvegicus [7]): 7.04%
- Dose/g (Rattus norvegicus [8]): 0.14%
- Dose/g (Rattus norvegicus [9]): 0.47%
- Dose/organ (Rattus norvegicus [10]): 1.06%
- Dose/organ (Rattus norvegicus [11]): 0.16%
- Dose/g (Rattus norvegicus [12]): 0.4%
- Dose/organ (Rattus norvegicus [13]): 0.64%
- Dose/g (Rattus norvegicus [14]): 0.14%
- Dose/organ (Rattus norvegicus [15]): 12.69%
- Dose/g (Rattus norvegicus [16]): 0.49%
- Dose/g (Rattus norvegicus [17]): 0.01%
- Dose/organ (Rattus norvegicus [18]): 2.08%
- Dose/g (Rattus norvegicus [19]): 0.09%
Compound: COc1cc(I)cc(C(=O)NC[C@@H]2CCCN2Cc2ccc(F)cc2)c1OC

- Dose/g (Rattus norvegicus [20]): 0.05%
- Dose/g (Rattus norvegicus [21]): 0.007%
- Dose/organ (Rattus norvegicus [22]): 0.51%
- Dose/organ (Rattus norvegicus [23]): 22.4%
- Dose/organ (Rattus norvegicus [24]): 8.24%
- Dose/organ (Rattus norvegicus [25]): 0.14%
- Dose/g (Rattus norvegicus [26]): 0.25%
- Dose/organ (Rattus norvegicus [27]): 0.31%
- Dose/g (Rattus norvegicus [28]): 0.24%
- Dose/organ (Rattus norvegicus [29]): 0.66%
- Dose/organ (Rattus norvegicus [30]): 0.76%
- Dose/organ (Rattus norvegicus [31]): 0.11%
- Dose/g (Rattus norvegicus [32]): 0.05%
- Dose/organ (Rattus norvegicus [13]): 0.78%
- Dose/organ (Rattus norvegicus [33]): 0.03%
- Dose/g (Rattus norvegicus [16]): 0.16%
- Dose/g (Rattus norvegicus [34]): 0.0006%
- Dose/organ (Rattus norvegicus [18]): 3.76%
- Dose/g (Rattus norvegicus [35]): 0.03%
- Dose/organ (Rattus norvegicus [36]): 4.97%
Compound: CCN1CCC[C@H]1CNC(=O)c1cc(I)cc(OC)c1OCCF
